Publication PMC5125022 (ACS chemical neuroscience, 2016)
“And” between values parts separate entries of the source, which are not always exact repeats. Identical values can stand only once. Like-named read-outs stand apart in the source and are kept apart here.

What was measured:
Swiss Webster mice [1] = experiment: Charcoal gavage intestinal motility assay; assay type: in vivo, mouse
[2] = system: Longitudinal Muscle Myenteric Plexus (LMMP) preparations from the guinea pig ileum; experiment: Electrical field stimulated contractions in LMMP preparations; assay type: cell-based; conditions: Figure 8A
[3] = system: circular muscle of the mouse colon; assay type: cell-based; conditions: for Inhibition of morphine-induced contractions: 1 nM antagonist, distal or proximal colon, data not shown; for Antagonism of morphine effects: Figure 6A; for Contractions induced by compound alone: concentrations up to 30 μM, distal and proximal colon preparations
Swiss Webster mice [4] = experiment: Colonic bead expulsion assay; assay type: in vivo, mouse
Swiss Webster mice [5] = experiment: Warm water tail immersion; assay type: in vivo, mouse
KOR [6] = target: T1, KOR (Homo sapiens, UniProt P41145); experiment: Competitive radioligand binding, KOR; conditions: ratio of Ki KOR / Ki MOR
How it was run: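 Membranes from CHO cells stably expressing a single opioid receptor were incubated with test compound at various concentrations and either [3H]naloxone (MOR) or [3H]norBNI (KOR) for 1 h at 30 °C. Specific binding was the difference between binding without and with 10 µM naltrexone. IC50 came from linear regression of Hill plots, and Ki from Cheng-Prusoff. Selectivity is the KOR Ki/MOR Ki ratio, from three independent experiments.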

Swiss Webster mice [7] = experiment: Acetic acid induced writhing assay; assay type: in vivo, mouse
KOR [8] = target: T1, KOR; experiment: [35S]GTPγS-binding assay in KOR-expressing CHO cell line; assay type: biochemical
How it was run: (§1)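 CHO-cell membranes expressing DOR or KOR (10 µg protein) were incubated for 90 min at 30 °C in assay buffer. The mix held 10 µM GDP, 0.1 nM [35S]GTPγS, and varying test compound or a 3 µM full-agonist reference (SNC80 for DOR, U50,488H for KOR). Nonspecific binding used 10 µM unlabeled GTPγS. Reactions were stopped by rapid vacuum filtration through glass-fibre filters, and bound radioactivity was read by liquid scintillation. Assays ran in triplicate, with 3 independent determinations. EC50 and Emax came from nonlinear one-site fits.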

DOR = DOR (Homo sapiens, UniProt P41143); experiment: [35S]GTPγS-binding assay in DOR-expressing CHO cell line; assay type: biochemical
How it was run: as §1

MOR [9] = target: T2, MOR (Mus musculus, UniProt P42866); experiment: [35S]GTPγS-binding assay in low MOR-expressing CHO cell line; assay type: biochemical
How it was run: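 Low-MOR-expressing CHO cell material was incubated for 90 min at 30 °C with varying test compound or 3 µM DAMGO (full-agonist reference). Nonspecific binding used 10 µM unlabeled GTPγS. Reactions were stopped by GF/B vacuum filtration, and bound radioactivity was read by scintillation counting. Triplicates gave 3 independent determinations. EC50 and Emax came from nonlinear one-site fits.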

KOR [10] = target: T1, KOR; conditions: ref 9b, cited from earlier work
MOR [11] = target: T2, MOR; conditions: Emax relative to full agonist DAMGO (100%), ref 9b; cited from earlier work
[12] = 10 nM antagonist, proximal colon, Figure 6C
[13] = 100 nM antagonist, distal colon, Figure 6B
[14] = Emax relative to full agonist U50,488H (100%)

For “1-Benzyl-17-Cyclopropylmethyl-3,14β-dihydroxy-4,5α-epoxy-6β-[(4'-pyridyl)acetamido]morphinan [BNAP]”, the “Decrease of intestinal motility” value (Swiss Webster mice [1]; charcoal gavage, mice, Figure 7B) was 1.5 fold, the “Reversal of morphine induced inhibition of intestinal motility” value (Swiss Webster mice [1]; mice) was “unable to reverse morphine induced inhibition of intestinal motility” and the “pIC50 for inhibition of EFS contractions” value [2] was 7.86 ± 0.07. For the same compound, the “Inhibition of morphine-induced contractions” value [3] was “neither NAP nor BNAP showed significant inhibition”, the “Antagonism of morphine effects” value ([3]; 10 nM antagonist, distal colon) was “neither NAP nor BNAP showed significant antagonism” and the “Morphine pD2 in the presence of antagonist” value (“Morphine pD2 in the presence” below) [3, 12] was 5.9. The “Morphine pD2 in the presence” value [3, 13] was 5.2, the “Change of morphine pD2 on raising the antagonist concentration” value ([3]; 100 nM versus 10 nM antagonist, proximal colon) was “no further reduction of the morphine pD2” and the “Contractions induced by compound alone” value [3] was “Neither BNAP nor NAP alone at concentrations up to 30 μM induced contractions”. The Bead expulsion time (Swiss Webster mice [4]; BNAP alone 10 mg/kg, mice (naive 17 min)) was 43 min, the “Antagonism of morphine's effect on bead expulsion” value (Swiss Webster mice [4]; given with morphine or 5 or 15 min before morphine) was “no significant antagonism of morphine's effects was observed” and the “Antinociceptive effect of compound alone” value (Swiss Webster mice [5]; 1.0 μg/5 μL ICV, compared to morphine alone, mice, Figure 4) was “did not produce significant antinociception”. For the same compound, the “Antagonism of morphine antinociception” value (Swiss Webster mice [5]; 10 mg/kg s.c., any morphine dose tested, mice, Figure 3) was “did not significantly antagonize morphine antinociception”, the “Antinociceptive effect of compound alone” value (Swiss Webster mice [5]; 10 mg/kg s.c., mice, Figure 3) was “did not produce significant antinociceptive effects” and the “Reversal of morphine antinociception” value (Swiss Webster mice [5]; ICV, increasing concentrations, mice, Figure 4) was “dose dependent reversal of morphine antinociception”. For the same compound, the “Dose giving complete reversal of morphine antinociception” value (Swiss Webster mice [5]; ICV, mice, Figure 4) was 0.3 μg/5 μL, the “Selectivity (κ/μ)” value (KOR [6]) was 4.6 (κ/μ) and the “Activity in hypernociceptive model of visceral pain” value (Swiss Webster mice [7]; mice with 5-day 75 mg morphine pellet, Figure 9B) was “active at three fold lower concentration”. The Number of writhes (Swiss Webster mice [7]; s.c., naive mice, Figure 9A) was “dose dependently reduced the number of writhes”, the “% max of agonist” value (KOR [8]; [14]) was 45.9 ± 1.7% and the EC50 (KOR [8]; [35S]GTPγS binding) was 2.9 ± 1.1 nM. For the same compound, the “% max of agonist” value (DOR; Emax relative to full agonist SNC80 (100%)) was 9.2 ± 2.2%, the EC50 (DOR; [35S]GTPγS binding) was 108 ± 69 nM and the “% max of agonist” value (MOR [9]; Emax relative to full agonist DAMGO (100%)) was 14.6% and 14.6 ± 0.9%. For the same compound, the EC50 (MOR [9]; [35S]GTPγS binding) was 4.84 nM and 4.8 nM.

In the case of `O=C(N[C@@H]1CC[C@@]2(O)[C@H]3Cc4ccc(O)c5c4[C@@]2(CCN3CC2CC2)[C@H]1O5)c1ccncc1` [NAP, 17-Cyclopropylmethyl-3,14beta-dihydroxy-4,5alpha-epoxy-6beta-(4'-pyridylcarboxamido)morphinan, reference compound], the “Inhibition of morphine-induced contractions” value [3] is reported as “neither NAP nor BNAP showed significant inhibition”, the “Antagonism of morphine effects” value ([3]; 10 nM antagonist, distal colon) is reported as “neither NAP nor BNAP showed significant antagonism” and the “Morphine pD2 in the presence” value [3, 12] is reported as 5.9. The “Morphine pD2 in the presence” value [3, 13] was 5.3, the “Contractions induced by compound alone” value [3] was “Neither BNAP nor NAP alone at concentrations up to 30 μM induced contractions” and the “% max of agonist” value (KOR [10]; [14]) was 45.5 ± 4.4%. The EC50 (KOR [10]; [35S]GTPγS binding) was 28.8 ± 14.4 nM and the “% max of agonist” value (MOR [11]) was 22.72 ± 0.84% and 22.7 ± 0.8%.

With `CN1CC[C@]23c4c5ccc(O)c4O[C@H]2[C@@H](O)C=C[C@H]3[C@H]1C5` [morphine, Morphine, reference compound] the “Decrease of intestinal motility” value (Swiss Webster mice [1]; mouse, in vivo) was 3 fold, the Bead expulsion time (Swiss Webster mice [4]; mouse, in vivo) was 75 min and the Antinociception (Swiss Webster mice [5]; mouse, in vivo) was “dose dependently induced antinociception”.

For DAMGO [reference compound], the “pIC50 for inhibition of EFS contractions” value [2] was 7.67 ± 0.03.
